From ChEMBL document CHEMBL1124866, “Synthesis and activity of NAcSerAspLysPro analogues on cellular interactions between T-cell and erythrocytes in rosette formation” (1990) come the findings set out here.

Assay [1] concerns Jurkat. Put plainly: (§1) Activity on rosetting of jurkat T-cells with SRBC at the concentration of 10e-3 M. The format is functional, Homo sapiens.
The test system of assay [2] is Jurkat. Kind of assay: (§2) Activity on rosetting of jurkat T-cells with SRBC at the concentration of 10e-6 M. The class given is functional, Homo sapiens.
Assay [3] has as its system Jurkat. Kind of assay: Activity on rosetting of jurkat T-cells with SRBC at the concentration of 10e-6 M; Not significant. The class given is functional, cell-based. As to conditions: Homo sapiens.
Assay [4] concerns Jurkat. Kind of assay: Activity on rosetting of jurkat T-cells with SRBC at the concentration of 10e-7 M; Not significant. Conditions: Homo sapiens, at 0.1 µM. The format is functional, cell-based. The method, boiled down:
(§3)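 Jurkat T lymphoma cells kept in RPMI 1640 with 10% heat-inactivated FCS, washed three times before use; SRBC washed three times. Jurkat cells (2 × 10^6 cells/mL, 2.10⁵ cells) preincubated with peptide in RPMI for 10 min at 4 °C. SRBC (2 × 10^8 cells/mL) added, centrifuged 5 min at 200g, held overnight at 4 °C. Rosettes (three erythrocytes per lymphocyte) counted blind by hemocytometer; three experiments in quadruplicate; % inhibition.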

In assay [5] the test system is Jurkat. Put plainly: (§4) Activity on rosetting of jurkat T-cells with SRBC at the concentration of 10e-11 M. The class given is functional, Homo sapiens.
Assay [6] deals with Jurkat. Put plainly: Activity on rosetting of jurkat T-cells with SRBC at the concentration of 10e-11 M; Not significant. The format is functional, cell-based. As to conditions: Homo sapiens, at 10 pM. In outline:
as §3

Assay [7] deals with Jurkat. Put plainly: (§5) Activity on rosetting of jurkat T-cells with SRBC at the concentration of 10e-8 M. The class given is functional, Homo sapiens.
Assay [8] has as its system Jurkat. Kind of assay: (§6) Activity on rosetting of jurkat T-cells with SRBC at the concentration of 10e-10 M. The class given is functional, Homo sapiens.
Assay [9] relates to Jurkat. Kind of assay: (§7) Activity on rosetting of jurkat T-cells with SRBC at the concentration of 10e-5 M. The format is functional, Homo sapiens.
The test system of assay [10] is Jurkat. Kind of assay: Activity on rosetting of jurkat T-cells with SRBC at the concentration of 10e-4 M; Not significant. The class given is functional, cell-based. Conditions: Homo sapiens.
Assay [11] deals with Jurkat. Put plainly: (§8) Activity on rosetting of jurkat T-cells with SRBC at the concentration of 10e-7 M. The format is functional, Homo sapiens.
Assay [12] relates to Jurkat. Kind of assay: Activity on rosetting of jurkat T-cells with SRBC at the concentration of 10e-5 M; Not significant. The format is functional, cell-based. As to conditions: Homo sapiens.
The test system of assay [13] is Jurkat. Put plainly: Activity on rosetting of jurkat T-cells with SRBC at the concentration of 0 M. The format is functional, Homo sapiens.
Assay [14] concerns Jurkat. Put plainly: (§9) Activity on rosetting of jurkat T-cells with SRBC at the concentration of 10e-9 M. The format is functional, Homo sapiens.
For assay [15], the system named is Jurkat. Put plainly: (§10) Activity on rosetting of jurkat T-cells with SRBC at the concentration of 10e-4 M. The class given is functional, Homo sapiens.
Assay [16] has as its system Jurkat. Put plainly: Activity on rosetting of jurkat T-cells with SRBC at the concentration of 10e-8 M; Not significant. The class given is functional, cell-based. Conditions: Homo sapiens, at 0.01 µM. In outline:
as §3

In assay [17] the test system is Jurkat. Kind of assay: Activity on rosetting of jurkat T-cells with SRBC at the concentration of 10e-9 M; Not significant. The class given is functional, cell-based. Conditions: Homo sapiens, at 0.001 µM. In outline: as §3
Assay [18] concerns Jurkat. Kind of assay: Activity on rosetting of jurkat T-cells with SRBC at the concentration of 10e-10 M; Not significant. The format is functional, cell-based. As to conditions: Homo sapiens, at 0.0001 µM. In outline: as §3
The subject of assay [19] is Jurkat. Kind of assay: Activity on rosetting of jurkat T-cells with SRBC at the concentration of 10e-3 M; Not significant. The format is functional, cell-based. As to conditions: Homo sapiens.
Assay [20] deals with Jurkat. The description is as §2. The class given is functional. As to conditions: Homo sapiens.
For assay [21], the system named is Jurkat. Kind of assay: (§11) Activity on rosetting of jurkat T-cells with SRBC at the concentration of 10e-12 M. The format is functional, Homo sapiens.
The test system of assay [22] is Jurkat. The assay is described as §9. The format is functional. As to conditions: Homo sapiens.
For assay [23], the system named is Jurkat. Kind of assay: Activity on rosetting of jurkat T-cells with SRBC at the concentration of 10e-10 M; Not Determined. The format is functional, Homo sapiens.
For assay [24], the system named is Jurkat. Described as §6. The class given is functional. Conditions: Homo sapiens.
Assay [25] has as its system Jurkat. The assay is described as §7. The format is functional. As to conditions: Homo sapiens.
Assay [26] concerns Jurkat. The description is as §5. The class given is functional. As to conditions: Homo sapiens.
The subject of assay [27] is Jurkat. Put plainly: Activity on rosetting of jurkat T-cells with SRBC at the concentration of 10e-11 M; Not Significant. The class given is functional, cell-based. As to conditions: Homo sapiens.
Assay [28] deals with Jurkat. Kind of assay: Activity on rosetting of jurkat T-cells with SRBC at the concentration of 10e-12 M; Not Significant. The format is functional, cell-based. Conditions: Homo sapiens.
Assay [29] deals with Jurkat. The description is as §8. The format is functional. As to conditions: Homo sapiens.
Assay [30] relates to Jurkat. Described as §10. The format is functional. Conditions: Homo sapiens.
Assay [31] deals with Jurkat. Put plainly: (§12) Activity on rosetting of jurkat T-cells with SRBC at the concentration of 10e-14 M. The class given is functional. As to conditions: Homo sapiens.
Assay [32] deals with Jurkat. The assay is described as §4. The class given is functional. As to conditions: Homo sapiens.
Assay [33] concerns Jurkat. Put plainly: Activity on rosetting of jurkat T-cells with SRBC at the concentration of 10e-15 M; Not significant. The format is functional, cell-based. Conditions: Homo sapiens.
For assay [34], the system named is Jurkat. Kind of assay: Activity on rosetting of jurkat T-cells with SRBC at the concentration of 10e-15 M. The format is functional, Homo sapiens.
Assay [35] has as its system Jurkat. Put plainly: (§13) Activity on rosetting of jurkat T-cells with SRBC at the concentration of 10e-13 M. The format is functional, Homo sapiens.
Assay [36] deals with Jurkat. Described as §13. The class given is functional. Conditions: Homo sapiens.
The subject of assay [37] is Jurkat. The description is as §11. The format is functional. As to conditions: Homo sapiens.
Assay [38] concerns Jurkat. Described as §12. The class given is functional, Homo sapiens.
For assay [39], the system named is Jurkat. Described as §1. As to conditions: Homo sapiens. The format is functional.

Each structure is given as a SMILES string. Active and inactive are the calls of the source. The rule behind the calls is not given here. Peptide text beside a SMILES is read from it.

For orientation: inhibition means the relative decrease from the control value, in per cent. As to `CC(=O)N[C@@H](CO)C(=O)N[C@H](CC(=O)O)C(=O)N[C@@H](CCCCN)C(=O)N1CCC[C@H]1C(=O)O`, the “No. of rosettes/100 Jurkat T cells” value is 48 in [1]; 42 in assay [2]; 57 in assay [5]; 47 in [7]; 43 in [8]; 49 in assay [9]. The “No. of rosettes/100 Jurkat T cells” value in assay [11] is listed as 47; in assay [13], 51; in assay [14] it was 51; in [15], 48. Also, the inhibition entry in assay [3], in [4], in [6], in assay [10], in assay [12] and in [16] was “inactive” each time. The inhibition result in assay [17], in assay [18] and in [19] was “inactive” each time.

In turn, `CC(=O)N[C@@H](CO)C(=O)N[C@@H](CC(=O)O)C(=O)N[C@@H](CCCCN)C(=O)O` (Ac-Ser-Asp-Lys-OH) displayed an inhibition at 1 µM in assay [20] of 39%. The “No. of rosettes/100 Jurkat T cells” value in [21] is 59; in assay [2], 38; in [23] it was 56; in assay [5], 62; in assay [7], 48; in assay [9], 37. Further, the “No. of rosettes/100 Jurkat T cells” value in assay [11] is on record as 45; in assay [13], 63; in [14], 51; in assay [15], 35. In addition, the inhibition at 0.001 µM in assay [22] came to 18%. Moreover, 0.0001 µM produced 10% inhibition in [24]. The inhibition at 10 µM in [25] turned out to be 40%. The inhibition at 0.01 µM in assay [26] worked out at 23%. Also, the inhibition entry in assay [27] and in [28] was “inactive” throughout. Besides, the inhibition at 0.1 µM in assay [29] came out at 27%. Also, in [30], the inhibition at 100 µM was determined as 44%.

Turning to `NCCCC[C@H](NC(=O)[C@H](CC(=O)O)NC(=O)[C@@H](N)CO)C(=O)O` (H-Ser-Asp-Lys-OH), the inhibition at 1 µM in [20] amounted to 22%. The “No. of rosettes/100 Jurkat T cells” value is 44 in [21]; 50 in assay [2]; 40 in assay [5]; 63 in assay [34]; 40 in [7]; 51 in [35]. Besides, the “No. of rosettes/100 Jurkat T cells” value in assay [8] was 43; in [9] it was 45; in assay [11], 49; in assay [13], 63; in assay [14] it was 43; in [15] it was 38. In [38], the “No. of rosettes/100 Jurkat T cells” value came out at 55. For the same compound, the inhibition at 10 fM in assay [31] stood at 14%. For the same compound, the inhibition at 10 pM in assay [32] was 36%. In [33], the inhibition result is “inactive”. In assay [22], this compound had an inhibition at 0.001 µM of 32%. Also, the inhibition at 0.0001 µM in assay [24] stood at 32%. At 10 µM the inhibition in [25] was 28%. In addition, in assay [26], at 0.01 µM the inhibition was 36%. In [36], this compound showed an inhibition at 100 fM of 19%. This compound also displayed an inhibition at 1 pM in assay [37] of 30%. This compound came in with an inhibition at 0.1 µM in assay [29] of 22%. At 100 µM the inhibition in assay [30] was 40%.

Turning to `CC(=O)N[C@@H](CO)C(=O)N[C@@H](CC(=O)O)C(=O)N[C@@H](CCCCN)C(=O)N1CCC[C@H]1C(=O)O` (stereo in doubt; form 1) [GORALATIDE], the inhibition at 1 µM in [20] is 40%. Also, the “No. of rosettes/100 Jurkat T cells” value in assay [1] is recorded as 32; in assay [2] it was 37; in [5] it was 58; in assay [7], 41; in assay [8] it was 63; in assay [9] it was 32. Further, the “No. of rosettes/100 Jurkat T cells” value was 40 in assay [11], 62 in assay [13], 48 in [14] and 33 in assay [15]. Further, the inhibition at 0.001 µM in assay [22] is 21%. The inhibition at 10 µM in [25] came out at 48%. The compound also had an inhibition at 0.01 µM in assay [26] of 34%. In assay [39], testing at 1000 µM gave an inhibition of 48%. For the same compound, the inhibition at 0.1 µM in assay [29] worked out at 35%. For the same compound, in [30], the inhibition at 100 µM was 48%.
